HSF1 inh – HSF1 inhibitors in luciferase reporter cells, primary screen, cell-based, NIH3T3, luminescence; NIH3T3-HGL HSE-luciferase, MG132-induced, luminescence 8 h; hits give low values; activity change, negative = inhibition, % at 7.5 µM (by protocol); actives 0.77% (n = 300,000); AID 2098, 2009;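 active means more than half of replicate wells show activity change below -50%, luminescence cut by over half; inconclusive means some wells, but at most half, below -50%; inactive means no replicate well below -50%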;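 further: luciferase reports HSF-1 transcriptional activity via heat shock element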
HSF-1 act – HSF-1 activators, primary screen, NIH3T3-HGL cells, MG132 stress, luminescence, single point; actives 1.7% (n = 300,000); NIH3T3-HGL HSF-1 luciferase reporter, 8 h; 100% = twice DMSO control signal; AID 504408, 2011; activation, % at 9 µM;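 active means mean replicate activation of at least 50% with a set share of replicates each reaching 50%; inconclusive means only one of those two conditions met; inactive means mean below 50% and too few replicates reaching it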
L major viab – Leishmania major promastigote growth inhibition, primary screen; Leishmania major promastigotes, resazurin fluorescence viability; inhibition, % at 10 µM; actives 9% (n = 200,000); in the data active means inhibition above about 50%;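 further: promastigotes grown with compound for 44 hours at 28 °C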
T cruzi inh – inhibitors of intracellular T. cruzi growth, primary screen, luminescence, NIH3T3 host cells | T. cruzi beta-gal in NIH3T3, 90 h | inhibition, % (test concentration not listed) | actives 1.4% (n = 300,000) | AID 1885, 2009;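 active means mean inhibition across valid replicates above about 55%, limit read from the data; inconclusive means mean below that limit but half or more replicates reach it; inactive means mean below it, under half of replicates reach it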;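 further: signal also drops with host cell toxicity which is not excluded here; higher percent means less beta-gal luminescence so fewer parasites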
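Assay system: NIH/3T3 host cells with β-galactosidase reporter T. cruzi; input: 5,000 host fibroblasts per well; compound: single 50 nL compound addition per well in DMSO; timing: ≥90 h infection period, 3 h prior cell attachment; measured by: GalScreen β-gal luminescence, detergent lysis, 60 min; evaluation: percent inhibition of parasite-derived β-gal signal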
Hsp70 act – Hsp70 transcriptional activators, primary screen, cell-based, HeLa, Hsp70 promoter luciferase, luminescence, 10 µM; HeLa Hsp70 promoter luciferase reporter; scaled: vehicle 0, proteasome-inhibitor control 100%; activation, % at 10 µM; actives 0.04% (n = 200,000); AID 1203, 2008;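 active means activation above the mean across all tested compounds plus 3 SD, cutoff set per campaign, cut at about 5.5% in these data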
Lmaj promast 1uM – Leishmania major promastigote growth inhibition, confirmation, 1 µM repeat of primary hits. shares compounds with L major viab. L. major promastigote growth, resazurin fluorescence, 48 h. inhibition, % at 1 µM. actives 13% (n = 1,100). AID 1258, 2008;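 active means inhibition above about 50% in both repeat tests, limit read from the data; inconclusive means one repeat under the set limit, the other over it; inactive means both repeats under the set limit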
A number is an active result; – = inactive; ? = inconclusive; · = no result shown. Only a selection was taken, and hits are over-represented in it overall.

SMILES	HSF1 inh	HSF-1 act	L major viab	T cruzi inh	Hsp70 act	Lmaj promast 1uM
COc1ccc(CN(CC2CCCO2)C(=O)c2cc3sccc3n2C)c(OC)c1 (stereo not given)	–	–	–	–	–	·
O=C(CCC1CCCCC1)NNC(=O)c1cnccn1	–	–	–	–	–	·
O=C(NCCCN1CCOCC1)c1ccc(Sc2cccc(Cl)c2)c([N+](=O)[O-])c1	–	–	–	–	–	·
O=C(NNc1c2ccccc2nc2ccccc12)c1ccccc1O	–	–	–	–	–	·
O=c1[nH]c(=O)c2cc([N+](=O)[O-])cc([N+](=O)[O-])c2[nH]1	–	–	91	72	–	–
Cc1ccccc1-c1nc(CN2CCC(C(=O)NC3CCCCC3)CC2)c(C)o1	–	–	·	–	·	·
CC1C/C(=N\NC(=O)c2cccnc2)CC(C)(C)C1 (stereo not given)	–	–	–	–	–	·
CCOC(=O)C1CCN(C(c2ccccn2)c2c(C)[nH]c3ccccc23)CC1 (stereo not given)	–	–	–	–	–	·
O=C(CSC1=NS(=O)(=O)c2ccccc2N1)Nc1cccc(F)c1	–	–	·	–	·	·
CCOC(=O)c1c(NC(=O)CSc2ncnc3[nH]ncc23)sc2c1CCC(C)C2 (stereo not given)	–	–	–	–	–	·
O=C1NCN(c2ccccc2)C12CCN(c1nnnn1-c1ccccc1)CC2	–	–	81	–	–	–
COc1ccc(C(=O)CCN2CCN(c3ccccc3F)CC2)cc1	–	–	79	63	–	–
CC(C)(C)n1nnnc1C(c1cccc(C#N)c1)N1CCCc2ccccc21 (stereo not given)	–	–	–	–	–	·
Cc1ccnc(NC(=O)CNC(=O)c2ccc(C)s2)c1	–	–	·	–	·	·
CCOc1ccc(NC(=O)c2cn(-c3ccc(OCC)cc3)c(=O)c3cc(OC)c(OC)cc23)cc1	–	–	89	?	–	–
Cn1cccc1/C=N/N1CCN(c2ccccc2)CC1	–	–	–	–	–	·
c1ccc(C2Nc3ccccc3-c3nc4ccccc4n32)nc1 (stereo not given)	–	–	–	–	–	·
Cc1nc2sc(C(=O)Nc3ccccc3)c(N)c2c(C)c1[N+](=O)[O-]	–	–	–	–	–	·
CCCCC(=O)Nc1cc(C(=O)NCCc2ccccc2)ccc1Cl	–	–	–	–	–	·
Cc1ccccc1N=C1Nc2ccccc2CS1	–	–	51	–	–	–
OCC1(Cc2ccccc2)CCN(C2CCN(c3ccccc3F)CC2)CC1	·	·	86	·	–	?
O=C(Nc1cccc2cccnc12)c1ccccc1Br	–	–	·	–	·	·
COc1ccc2oc(C(=O)Nc3nc4ccccc4[nH]3)c(C)c2c1	–	–	·	–	·	·
c1ccc(COn2nnc3ccccc32)c(COn2nnc3ccccc32)c1	–	–	87	–	–	–
COC(=O)C1=C(N)N(c2ccc(F)cc2)C2=C(C(=O)CCC2)C1c1ccc2c(c1)OCO2 (stereo not given)	–	–	72	–	–	–
SMILES	HSF1 inh	HSF-1 act	L major viab	T cruzi inh	Hsp70 act	Lmaj promast 1uM
CCC(C)NC(=O)C(Sc1ccccc1)c1ccccc1 (stereo not given)	–	–	–	–	–	·
CC(C)(C)C1CCC(=NNC(=O)CN(c2ccccc2)S(=O)(=O)c2ccccc2[N+](=O)[O-])CC1 (stereo not given)	–	–	–	–	–	·
COc1ccc(-n2cc(-c3ccc(OC(F)F)cc3)[n+]3c2CCCCC3)cc1	–	–	99	59	–	–
CC(/C=N/NC(=O)Cn1cnc2c1c(=O)n(C)c(=O)n2C)=C\c1ccccc1	–	–	–	–	–	·
CC(C)(C)c1nn(-c2ccccc2)c2nc(Cl)c(C=O)cc12	–	–	96	–	–	–
Cc1cccc2cc(-c3ccccc3)c(-c3ccccc3)c[n+]12	–	–	100	–	–	–
CC(C)(C)C1CCC2(CC1)Nc1cccc3cccc(c13)N2	–	–	100	–	–	64
Cc1nccc(-c2ccc(-n3cnc4ccccc43)cc2)n1	–	–	62	–	–	–
Cc1c(Br)c([N+](=O)[O-])nn1CCCC(=O)Nc1sc2c(c1C#N)CCC2	–	–	82	–	–	–
CCc1ccc(OCCOCC(O)CNC2CCCC2)cc1 (stereo not given)	·	·	60	·	–	–
O=C(N/N=C/c1ccc(COc2ccc(Br)cc2)o1)c1ccco1	–	–	–	–	–	·
CC1(C)CC2(CCCN(C(=S)Nc3ccccc3)C2)CCO1 (stereo not given)	–	–	·	–	·	·
Oc1ccc2[nH]ccc2c1	–	–	87	–	–	–
CS(=O)(=O)c1ccccc1C(=O)Nc1ccc(-c2nc3ccccc3[nH]2)cc1	–	–	·	–	·	·
CCOC(=O)c1c(NC(=O)c2ccc(S(=O)(=O)N3CCOCC3)cc2)sc2c1CCN(C)C2	·	·	68	·	–	–
CCC1CCCCN1CCCNC(=O)C1CCN(Cc2nc(-c3ccc(Cl)cc3)oc2C)CC1 (stereo not given)	–	–	·	–	·	·
O=C(CN1CCC(n2nnc3cc(C(F)(F)F)ccc32)CC1)NCc1cccs1	–	–	79	–	–	–
CCN(CC)CCOC(c1ccccc1)c1ccc(C)cc1 (stereo not given)	–	–	96	–	–	74
COc1ccc(-c2csc(CCn3nc(C)cc3C)n2)cc1	–	–	–	–	–	·
O=[N+]([O-])c1ccc(N2CCN(C(=S)NCc3ccc(Cl)cc3)CC2)cc1	–	–	68	57	–	–
CCOC(=O)C1CCCN(C/C=C/c2ccccc2)C1 (stereo not given)	–	–	·	–	·	·
Cc1nc2ccccn2c(=O)c1CCN1CCC(C(=O)c2ccc(F)cc2)CC1	–	–	97	–	–	–
O=C1c2ccccc2-c2onc3ccc(Oc4ccccc4)c1c23	–	–	100	–	–	–
COc1ccc(N(C(=O)Cn2nnc3ccccc32)C(C(=O)NCc2ccco2)c2ccncc2)cc1 (stereo not given)	–	–	·	–	·	·
Nc1cccc2nc3ccccc3cc12	–	–	101	–	–	79
SMILES	HSF1 inh	HSF-1 act	L major viab	T cruzi inh	Hsp70 act	Lmaj promast 1uM
Cc1cc(C(c2nnnn2Cc2ccccc2)N2CCOCC2)c(C)n1-c1ccc2c(c1)OCO2 (stereo not given)	–	–	61	–	–	–
O=C(NCc1cc(C(F)(F)F)cc(C(F)(F)F)c1)C1CC(c2ccc(C(F)(F)F)cc2)=NO1 (stereo not given)	–	–	·	–	·	·
Nc1ccc(Nc2ccccc2N)cc1	–	–	99	–	–	–
Cc1noc(C)c1COc1ccccc1C(=O)NC1CCC(C)CC1 (stereo not given)	–	–	·	–	·	·
O=C(CSc1nc2scc(-c3ccccc3)c2c(=O)[nH]1)NC1CCCCC1	–	–	55	–	–	–
COC(=O)C1=C(C(=O)OC)SC2(S1)C(C(=O)OC)=C(C(=O)OC)SC1=C2c2cccc(C)c2NC1(C)C	–	–	100	–	–	–

Source: PubChem BioAssay
